Reference: ChEMBL document CHEMBL1127310, “Synthesis and anticonvulsant activities of alpha-acetamido-N-benzylacetamide derivatives containing an electron-deficient alpha-heteroaromatic substituent” (1994)

Assays:
Format in all cases: functional
Mus musculus [1] = species: Mus musculus; experiment: Median neurologically impairing dose was determined in mice using the rotarod test
Procedure, shortened: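 Male Carworth Farms No. 1 mice dosed ip and placed on a 1-in. knurled rod turning at 6 rpm. Neurotoxicity means failure to stay on the rod for 1 min. Four mice per dose in the screen, then normally eight mice per dose for the dose-response, at time of peak effect.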

[2] = Protective Index was determined using the ratio of TD50/ED50 value
Procedure, shortened: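 PI is TD50/ED50 in ip-dosed mice. TD50 comes from the rotorod or the horizontal screen test. ED50 comes from the MES test. Not determined when there was no MES activity below 100 mg/kg.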

Mus musculus [3] = experiment: Effective dose required to prevent tonic extension of the hind limbs in mice in the maximal electroshock seizures (MES) test when administered intraperitoneally; conditions: Hindlimb, ip
Procedure, shortened: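 Male Carworth Farms No. 1 mice, drug given ip. Seizures elicited by 60-cycle alternating current, 50 mA, for 0.2 s via corneal electrodes. Protection means no tonic hind-limb extension. Phase I screen at 30, 100 and 300 mg/kg. Dose-response then run at varied doses, normally eight mice per dose, at time of peak effect (0.5 h or 0.25 h).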

Which TD50 (Mus musculus [1]) does the source give for `CC(=O)NC(C(=O)NCc1ccccc1)c1ccsc1` (centres undefined) here?
The TD50 was < 100 mg/kg.

For `CC(=O)NC(C(=O)NCc1ccccc1)c1ccco1` (centres undefined), which TD50 (Mus musculus [1]) is on record?
The TD50 was ~40 mg/kg.

And the PI [2]?
The PI was > 3.9.

Which TD50 (Mus musculus [1]) does the source give for `CC(=O)NC(C(=O)NCc1ccccc1)c1nccs1` (centres undefined) here?
The TD50 was 69.1 mg/kg.

What about the PI [2] of the same compound?
The PI was 5.7.

Which TD50 (Mus musculus [1]) does the source give for `CC(=O)NC(C(=O)NCc1ccccc1)c1ccc[nH]1` (centres undefined) here?
Its TD50 is < 100 mg/kg.

With `CC(=O)NC(C(=O)NCc1ccccc1)c1cccs1` (centres undefined) as the compound, how does the TD50 (Mus musculus [1]) read?
The TD50 was < 100 mg/kg.

Which TD50 (Mus musculus [1]) does the source give for `CC(=O)NC(C(=O)NCc1ccccc1)c1ccccc1` (centres undefined) here?
The TD50 was > 40 mg/kg.

What does the source list for `CC(=O)NC(C(=O)NCc1ccccc1)c1ncccn1` (centres undefined)?
ED50 (Mus musculus [3]): 8.1 mg/kg; TD50 (Mus musculus [1]): 56.7 mg/kg; PI [2]: 7

Which results are given for `CC(=O)NC(C(=O)NCc1ccccc1)c1cnccn1` (centres undefined)?
ED50 (Mus musculus [3]): 14.8 mg/kg; TD50 (Mus musculus [1]): 58.2 mg/kg; PI [2]: 3.9

Which results are given for `CC(=O)NC(C(=O)NCc1ccccc1)c1ncco1` (centres undefined)?
TD50 (Mus musculus [1]): 38.6 mg/kg; PI [2]: 3.7

With `CCC1(c2ccccc2)C(=O)NC(=O)NC1=O` [PHENOBARBITAL] as the compound, how does the TD50 (Mus musculus [1]) read?
Its TD50 is 69 mg/kg.

Which ED50 (Mus musculus [3]) does the source give for `CC(=O)NC(C(=O)NCc1ccccc1)c1ccccn1` (centres undefined) here?
Its ED50 is 10.8 mg/kg.

And the TD50 (Mus musculus [1])?
Its TD50 is < 100 mg/kg.
